Measurements published in ChEMBL document CHEMBL5625189, “Discovery of new diaryl ether inhibitors against Mycobacterium tuberculosis targeting the minor portal of InhA” (Eur J Med Chem, 2023).
Activity calls are given as the source filed them. The calls are words filed in the database; no cut-off is given here.

Legend:
[1] = molecular target: T1, Enoyl-[acyl-carrier-protein] reductase [NADH] (Mycobacterium tuberculosis) (UniProt P9WGR1); experiment: Inhibition of his6-tagged Mycobacterium tuberculosis InhA using trans-2-dodecenoyl-coenzyme as substrate at 200 uM in presence of […] relative to control
T1 sequence (whole entry): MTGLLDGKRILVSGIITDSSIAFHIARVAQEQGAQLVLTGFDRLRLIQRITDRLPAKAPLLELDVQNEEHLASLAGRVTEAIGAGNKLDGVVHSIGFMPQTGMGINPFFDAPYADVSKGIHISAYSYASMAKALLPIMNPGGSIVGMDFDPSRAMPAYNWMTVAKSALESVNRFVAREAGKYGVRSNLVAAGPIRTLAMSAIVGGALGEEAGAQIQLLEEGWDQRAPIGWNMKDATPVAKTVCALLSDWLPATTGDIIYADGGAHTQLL

[2] = Selectivity index, ratio of IC50 for cytotoxicity against human HCT-116 cells assessed as inhibition of cell growth to MIC for antimycobacterial activity against Mycobacterium tuberculosis H37Rv assessed as reduction in microbial growth; assay type: toxicity, cell-based
Procedure, shortened: (§1)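 Selectivity index: IC50 on each human cell line (72 h SRB assay) divided by MIC against Mtb H37Rv (MTT microassay).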

[3] = Selectivity index, ratio of IC50 for cytotoxicity against human HepG2 cells assessed as inhibition of cell growth to MIC for antimycobacterial activity against Mycobacterium tuberculosis H37Rv assessed as reduction in microbial growth; assay type: toxicity, cell-based; procedure, shortened: as §1
[4] = molecular target: T1, Enoyl-[acyl-carrier-protein] reductase [NADH] (Mycobacterium tuberculosis); experiment: Inhibition of his6-tagged Mycobacterium tuberculosis InhA using trans-2-dodecenoyl-coenzyme as substrate at 50 uM in presence of […] relative to control
[5] = molecular target: T1, Enoyl-[acyl-carrier-protein] reductase [NADH] (Mycobacterium tuberculosis); experiment: Inhibition of his6-tagged Mycobacterium tuberculosis InhA using trans-2-dodecenoyl-coenzyme as substrate at 10 uM in presence of […] relative to control
[6] = test system: Mycobacterium tuberculosis; experiment: Antimycobacterial activity against Mycobacterium tuberculosis H37Rv assessed as reduction in microbial growth incubated for 6 days by broth dilution method; assay type: functional; settings: 144 h, time 6 day
Procedure, shortened: (§2)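 Mtb H37Rv pellicle cells dispersed with glass beads in 7H9-0.2% glycerol, clumps removed by low-speed spin; twofold serial dilutions (DMSO stocks 1 or 10 mM) in 7H9, inoculum OD600 0.1; 6 days at 37 °C, then MTT added, 1 day more; SDS solubilisation, OD 570 nm; MIC = lowest concentration inhibiting growth, ≥3 independent experiments.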

HCT-116 = experiment: Cytotoxicity against human HCT-116 cells assessed as inhibition of cell growth incubated for 72 hrs by SRB assay; assay type: functional, cell-based; settings: HCT-116, 72 h
Procedure, shortened: (§3)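 Seeded 24 h before dosing (HCT116 1500, CACO2 2500, HepG2 9000, WI38hTERT 3500 cells/well); HCT116 in DMEM high-glucose, others in MEM, 10% FBS (20% for CACO2); serial 2-fold dilutions for 72 h at 37 °C, 5% CO2; SRB staining, OD 490 nm; background-subtracted, normalized to untreated; duplicate points, ≥3 independent experiments; IC50 by four-parameter logistic fit.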

Caco-2 = experiment: Cytotoxicity against human Caco-2 cells assessed as inhibition of cell growth incubated for 72 hrs by SRB assay; assay type: functional, cell-based; settings: Caco-2, 72 h; procedure, shortened: as §3
HepG2 = experiment: Cytotoxicity against human HepG2 cells assessed as inhibition of cell growth incubated for 72 hrs by SRB assay; assay type: functional, cell-based; settings: HepG2, 72 h; procedure, shortened: as §3
WI-38 = experiment: Cytotoxicity against human WI-38 cells assessed as inhibition of cell growth incubated for 72 hrs by SRB assay; assay type: functional, cell-based; settings: WI-38, 72 h; procedure, shortened: as §3
[7] = Selectivity index, ratio of IC50 for cytotoxicity against human Caco-2 cells assessed as inhibition of cell growth to MIC for antimycobacterial activity against Mycobacterium tuberculosis H37Rv assessed as reduction in microbial growth; assay type: toxicity, cell-based; procedure, shortened: as §1
[8] = Selectivity index, ratio of IC50 for cytotoxicity against human WI-38 cells assessed as inhibition of cell growth to MIC for antimycobacterial activity against Mycobacterium tuberculosis H37Rv assessed as reduction in microbial growth; assay type: toxicity, cell-based; procedure, shortened: as §1
[9] = molecular target: T2, Enoyl-[acyl-carrier-protein] reductase [NADH] (Mycobacterium tuberculosis, UniProt P9WGR1); experiment: Inhibition of his6-tagged Mycobacterium tuberculosis InhA using trans-2-dodecenoyl-coenzyme as substrate in presence of […]
T2 sequence (P9WGR1 whole entry): T1 sequence (whole entry)

[10] = molecular target: T1, Enoyl-[acyl-carrier-protein] reductase [NADH] (Mycobacterium tuberculosis); experiment: Inhibition of his6-tagged Mycobacterium tuberculosis InhA using trans-2-dodecenoyl-coenzyme as substrate at 500 uM in presence of […] relative to control
[11] = molecular target: T2, Enoyl-[acyl-carrier-protein] reductase [NADH]; experiment: Inhibition of Mycobacterium tuberculosis H37Rv InhA using trans-2-dodecenoyl-coenzyme A as substrate in presence of NADH
[12] = molecular target: T1, Enoyl-[acyl-carrier-protein] reductase [NADH] (Mycobacterium tuberculosis); experiment: Inhibition of his6-tagged Mycobacterium tuberculosis InhA using trans-2-dodecenoyl-coenzyme as substrate at 100 uM in presence of […] relative to control
[13] = test system: Mycobacterium tuberculosis; experiment: Antimycobacterial activity against Mycobacterium tuberculosis H37Rv assessed as reduction in microbial growth; assay type: functional; procedure, shortened: as §2

For C#CCNC(=O)c1cc2ccccc2oc1=O, the inhibition [1] was “inactive”.

CCCCCCc1ccc(Oc2ccc(Cn3cc(CNc4ccc([N+](=O)[O-])c5nonc45)nn3)cc2)c(O)c1 gave a selectivity ratio [2] of 3.5, a selectivity ratio [3] of 10.8 and an inhibition [4] of 32.3%. The inhibition [5] was 11.4%, the MIC [6] was 1.4 µg/mL and the IC50 (HCT-116) was 8700 nM. For the same molecule, the IC50 (Caco-2) was 26100 nM, the IC50 (HepG2) was 26900 nM and the IC50 (WI-38) was 52900 nM. The selectivity ratio [7] was 10.5 and the selectivity ratio [8] was 21.2.

For CN(C)S(=O)(=O)c1ccc(NCc2cn(Cc3ccc(Oc4ccccc4)c(O)c3)nn2)c2nonc12, the IC50 ([9]; read-out: IC50) was 733 nM and the MIC [6] was > 52 µg/mL.

O=c1ccc2ccc(OCc3cn(Cc4ccc(Oc5ccccc5O)cc4)nn3)cc2o1 gave an inhibition [4] of 10% and an MIC [6] of 2.2 µg/mL.

In the case of O=C(NCc1cn(Cc2ccc(Oc3ccccc3)c(O)c2)nn1)c1cc2cc(O)ccc2oc1=O, the IC50 ([9]; read-out: IC50) is reported as 844 nM and the MIC [6] is reported as > 4.8 µg/mL.

In the case of C#CCNC(=O)c1cc2ccc(N(CC)CC)cc2oc1=O, the inhibition [10] is reported as 10%.

For O=[N+]([O-])c1ccc(NCc2cn(Cc3ccc(Oc4ccccc4)c(O)c3)nn2)c2nonc12, the IC50 ([9]; read-out: IC50) was 459 nM and the MIC [6] was 4.6 µg/mL.

Work on O=C(NCc1cn(Cc2ccc(Oc3ccccc3)c(O)c2)nn1)c1cc2ccccc2oc1=O yielded an IC50 ([9]; read-out: IC50) of 598 nM and an MIC [6] of 4.7 µg/mL.

In the case of CCCCCCc1ccc(Oc2ccc(Cn3cc(CNC(=O)c4cc5ccc(N(CC)CC)cc5oc4=O)nn3)cc2)c(O)c1, the inhibition [4] is reported as 53.7%, the inhibition [5] is reported as 31.5% and the MIC [6] is reported as > 60 µg/mL.

In the case of CCN(CC)c1ccc2cc(C(=O)NCc3cn(Cc4ccc(Oc5ccccc5)c(O)c4)nn3)c(=O)oc2c1, the IC50 ([9]; read-out: IC50) is reported as 3550 nM and the MIC [6] is reported as > 54 µg/mL.

With CCN(CC)c1ccc2c(OCc3cn(Cc4ccc(Oc5ccccc5)c(O)c4)nn3)cc(=O)oc2c1 the selectivity ratio [2] was 0.4, the selectivity ratio [3] was 1.3 and the IC50 ([9]; read-out: IC50) was 54 nM. For the same molecule, the MIC [6] was 0.7 µg/mL, the IC50 (HCT-116) was 530 nM and the IC50 (Caco-2) was 1100 nM. The IC50 (HepG2) was 1600 nM, the IC50 (WI-38) was 600 nM and the selectivity ratio [7] was 0.9. It also gave a selectivity ratio [8] of 0.5.

With O=c1cc(OCc2cn(Cc3ccc(Oc4ccccc4)c(O)c3)nn2)c2ccccc2o1 the IC50 ([9]; read-out: IC50) was 181 nM and the MIC [6] was 2.2 µg/mL.

For COc1cccc2cc(C(=O)NCc3cn(Cc4ccc(Oc5ccccc5)c(O)c4)nn3)c(=O)oc12, the IC50 ([9]; read-out: IC50) was 740 nM and the MIC [6] was 5 µg/mL.

Oc1cc2ccc1Oc1ccc(cc1)CCc1ccc(c(O)c1)Oc1ccc(cc1)CC2 gave an IC50 [11] of 4700 nM.

In the case of O=c1ccc2ccc(OCc3cnnn3Cc3ccc(Oc4ccccc4)c(O)c3)cc2o1, the IC50 ([9]; read-out: IC50) is reported as 630 nM.

For C#CCOc1ccc2ccc(=O)oc2c1, the inhibition [1] was 99% and the inhibition [12] was 30%.

In the case of O=C(O)c1cn(C2CC2)c2cc(N3CCNCC3)c(F)cc2c1=O [CIPROFLOXACIN], the IC50 [9] is reported as “Not Active” and the MIC [6] is reported as 0.8 µg/mL.

Cc1cc(=O)oc2cc(OCc3cn(Cc4ccc(Oc5ccccc5)c(O)c4)nn3)ccc12 showed a selectivity ratio [2] of 19.1, a selectivity ratio [3] of 24.8 and an IC50 ([9]; read-out: IC50) of 205 nM. The MIC [6] was 0.6 µg/mL, the IC50 (HCT-116) was 23900 nM and the IC50 (Caco-2) was 25000 nM. The IC50 (HepG2) was 31000 nM, the IC50 (WI-38) was > 100000 nM and the selectivity ratio [7] was 20. For the same molecule, the selectivity ratio [8] was > 80.

Cc1cc(=O)oc2cc(OCc3cnnn3Cc3ccc(Oc4ccccc4)c(O)c3)ccc12 gave an IC50 ([9]; read-out: IC50) of 510 nM.

In the case of COc1ccc2cc(C(=O)NCc3cn(Cc4ccc(Oc5ccccc5)c(O)c4)nn3)c(=O)oc2c1, the IC50 ([9]; read-out: IC50) is reported as 345 nM and the MIC [6] is reported as > 5 µg/mL.

[N-]=[N+]=NCc1ccc(Oc2ccccc2)c(O)c1 gave an IC50 ([9]; read-out: IC50) of 843 nM.

With C#CCOc1cc(=O)oc2ccccc12 the inhibition [10] was “inactive”.

C#CCOc1ccc2c(C)cc(=O)oc2c1 gave an inhibition [1] of 37% and an inhibition [10] of 90%.

Molecule O=c1ccc2ccc(OCc3cn(Cc4ccc(Oc5ccccc5)c(O)c4)nn3)cc2o1 has an IC50 ([9]; read-out: IC50) of 163 nM and an MIC [6] of 2.2 µg/mL.

With CCCCCCCCc1ccc(Oc2ccccc2)c(O)c1 the MIC [13] was 6.4 µM.
